Screening data (PubChem)
This is a sample that favours compounds with a hit; in the whole collection about 4.3% have one here.
STAT1 activator: STAT1 signaling activation; NIH 3T3 STAT1-luciferase reporter, IFN-gamma, luminescence; 100% = IFN-gamma alone, no compound; activation (% of control), % at 5.5 µM; 200,000 compounds, 2.6% hits;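 active means activation above the screen-wide mean activation plus 3 SD, cut at about 130% in these data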;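 further: raw ratio to IFN-gamma control signal so 100% means no change and 0% no light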
FLuc inhib CS: inhibits firefly luciferase, flagging false hits in luciferase inhibition screens; P08659; ATPLite firefly luciferase biochemical luminescence, 10 min; inhibition, % at 10 µM; 200,000 compounds, 1.5% hits;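 active means inhibition above about 50% when tested at 10 µM, limit read from the data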
Target sequence (P08659 whole entry, looked up): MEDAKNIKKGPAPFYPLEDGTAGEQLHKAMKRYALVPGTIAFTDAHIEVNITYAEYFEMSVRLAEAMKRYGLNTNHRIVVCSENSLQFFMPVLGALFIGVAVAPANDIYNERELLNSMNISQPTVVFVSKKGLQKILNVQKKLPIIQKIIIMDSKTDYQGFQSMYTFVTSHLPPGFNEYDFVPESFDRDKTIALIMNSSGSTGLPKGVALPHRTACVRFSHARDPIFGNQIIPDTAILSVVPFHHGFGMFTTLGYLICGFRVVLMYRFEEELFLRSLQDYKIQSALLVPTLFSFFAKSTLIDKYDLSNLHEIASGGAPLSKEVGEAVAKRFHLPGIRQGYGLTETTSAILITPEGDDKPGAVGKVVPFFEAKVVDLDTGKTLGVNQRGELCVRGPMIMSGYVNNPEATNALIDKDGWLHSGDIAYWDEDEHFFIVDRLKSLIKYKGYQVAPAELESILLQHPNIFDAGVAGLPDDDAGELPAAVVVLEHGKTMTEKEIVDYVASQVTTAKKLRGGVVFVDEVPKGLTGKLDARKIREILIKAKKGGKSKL
NF-kB neuron act: compounds increasing NF-kB expression in human neuronal cells. fold change at 12.5 µM. 190,000 compounds, 1.6% hits. NF-kB reporter expression; stronger effect = higher value. AID 1239; in the data active means fold change above about 3.3
FLuc stim CS: firefly luciferase counter-screen for stimulation assays; P08659; ATPlite luciferase biochemical, luminescence, 10 min; 0 = ATP-free wells, 1 = DMSO control; activation factor at 10 µM; 200,000 tested, under 10 active; AID 1027;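 active means luciferase activation factor, scaled between plate controls, of at least 2 with compound at 10 µM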
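System: luciferase plus luciferin reagent, cell-free; medium: PBS as buffer for the ATP substrate; dosing: test compounds dosed from 2 mM stocks in 100% DMSO; timing: 10 min post-reagent at room temperature; measured by: luminescence measurement of luciferase light output; evaluation: luciferase activation, seen as luminescence increase over controls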
APP 5'UTR act: activates APP 5'UTR luciferase reporter. SH-SY5Y APP 5'UTR luciferase reporter, luminescence; zero percent = DMSO vehicle wells. activation, % at 2 µM. 190,000 compounds, 1% hits. AID 1276;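 active means activation above a set limit, based on mean plus 3 SD of controls, cut at about 140% in these data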
The depositor's hits bear a star; . = no result given.

SMILES	STAT1 activator	FLuc inhib CS	NF-kB neuron act	FLuc stim CS	APP 5'UTR act
COc1ccccc1N1CCN(C(=O)CNC(=O)c2cn(-c3ccccc3OC)c(=O)c3ccccc23)CC1	106	42	1.4	0.6	35
COc1ccc(CN2CCNC(=O)C2CC(=O)NCc2cn3ccc(C)cc3n2)c(OC)c1 (stereo unspecified)	108	-4	0.87	1	0
O=C(O)c1cc(-c2ccc(/C=N/N3C(=O)C4C5C=CC(CC5)C4C3=O)o2)ccc1Cl (stereo unspecified)	102	0	1.2	1	29
COc1ccc(Cl)cc1NC(=S)Nc1ccccc1C	101	-4	1.1	1	20
O=c1c2ccc([N+](=O)[O-])cc2ncn1CCOc1ccccc1	100	-7	0.65	1.1	30
O=c1c(-c2ccco2)[n+]([O-])c2ccccc2n1OCc1ccccc1[N+](=O)[O-]	94	0	1.3	1	9
CC(C)(C)c1ccc(OCCCC(=O)Nc2ccc(S(N)(=O)=O)cc2)cc1	101	-3	1.1	1	-5
Cn1c(Cl)nc2ccccc21	85	-5	0.95	1.1	-10
O=C(Oc1ccc2cc(Br)ccc2c1)N1CCCCCC1	131*	11	2.3	0.9	68
Cc1noc(C)c1C(=O)OC(C)C(=O)Nc1ccc(S(=O)(=O)NC(C)C)cc1 (stereo unspecified)	96	-7	1	1.1	8
CCC(=O)Nc1nc2ccc(S(C)(=O)=O)cc2s1	131*	-4	1.6	1	-10
Cc1ccc(-c2nc(N)s[n+]2-c2ccccc2)cc1	101	80*	1.2	0.2	18
O=C1CCn2nc(-c3ccc(Cl)cc3)cc2N1	136*	4	2.7	1	64
O=C1CCN(c2ncccc2[N+](=O)[O-])CC1	104	-2	1.2	1	-10
COc1cccc(NC(=O)c2ccccc2-c2nc(-c3cccc(C)c3)no2)c1	108	-2	0.65	1	14
COc1ccc(NC(=O)O/N=C/c2ccncc2)cc1	114	5	1.5	0.9	-8
c1ccc(-c2nccc(-c3ccco3)n2)nc1	103	0	1.3	1	16
CCN(CC)C(=O)C(=O)c1cccn1-c1c(Cl)cccc1C#N	97	-10	1.4	1.1	16
Cc1ccnc(NC(=O)c2ccc3c(c2)OCO3)c1	76	92*	4.2*	0.1	206*
CCOc1ccc(-c2cc(C(=O)NCCCN3CCN(CC)CC3)c3ccccc3n2)cc1	99	67*	0.73	0.3	25
Cc1ccc(SCc2cc(=O)n3ccsc3n2)c(C)c1	134*	1	2.2	1	52
CCOC(=O)C/C(C)=N/NC(=O)Nc1ccccc1	131*	-2	1.1	1	25
COc1cc(/C=N/NC(=O)Cc2csc(N3CCOCC3)n2)cc(OC)c1O	103	60*	1.1	0.4	21
CC(=O)N1C(C(=O)O)CSC1c1ccc(C)cc1 (stereo unspecified)	.	-1	4.2*	1	10
O=C1CCC/C(=N\NC(=O)c2ccc(CSc3cccc4cccnc34)cc2)C1	101	-2	1.2	1	-8
SMILES	STAT1 activator	FLuc inhib CS	NF-kB neuron act	FLuc stim CS	APP 5'UTR act
COc1ccc(CCNC(=O)c2[nH]c(C)c(C(C)=O)c2C)cc1	94	-10	0.79	1.1	-13
CC(O)CNc1cnccn1 (stereo unspecified)	93	0	0.98	1	-11
CCOc1cc(C2NN=C(c3ccc(C)cc3)S2)ccc1O (stereo unspecified)	136*	21	4.8*	0.8	59
CCOC(=O)c1cc(-c2ccccc2)sc1N	135*	-2	2.4	1	28
O=C(CCn1c(=O)[nH]c2ccsc2c1=O)Nc1ccc(F)c(F)c1	104	-2	1.6	1	7
Cc1cccc(OCCCn2c(=O)sc3ccccc32)c1	128	-2	1.8	1	8
COc1ccc2oc(C(=O)NC(C)(C)C)c(C)c2c1	146*	27	0.96	0.7	80
O=C(c1ccccc1)n1ccc(-c2cnc(-c3ccccc3)s2)n1	123	24	6*	0.8	141*
